In ChEMBL document CHEMBL1154939, “Novel multiple opioid ligands based on 4-aminobenzazepinone (Aba), azepinoindole (Aia) and tetrahydroisoquinoline (Tic) scaffolds” (Bioorg Med Chem Lett, 2010):
The source made the active and inactive calls. The rule behind the calls is not given here. Numbered stars: 1 amine (or outer) side, 2 acyl side, 3 side chain; on linkers, the order of the positions; unused ones are H or OH. Bridge positions count the residues as written; N and C are the ends. Square brackets hold non-standard residues; d marks the D form. Peptide text beside a SMILES is read from it. I, II: the chains in the order shown. Dmt = Cc1cc(O)cc(C)c1C[C@H](N)C(=O)O; Ethylenediamine = C(CN[*:2])N[*:1]; Tic = O=C(O)[C@@H]1Cc2ccccc2CN1

Columns and labels:
Mu-type opioid receptor [1] = molecular target: Mu-type opioid receptor (Rattus norvegicus, UniProt P33535); assay: Displacement of [3H]DAMGO from mu opioid receptor in rat brain membranes; type: cell membranes
Procedure, shortened: (§1)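 Equilibrium competition binding on P2 membrane preparation of rat brain; mu sites labelled with [3H]DAMGO, delta sites with [3H]deltorphin II. Five to eight graded peptide doses, duplicate wells; Ki via Cheng-Prusoff. Mean ± SEM from three to six independent assays using different synaptosomal preparations.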

Rattus norvegicus [2] = species on record: Rattus norvegicus; assay: Selectivity ratio of Ki for rat mu opioid receptor to Ki for rat delta opioid receptor
[3] = molecular target: Delta-type opioid receptor (Rattus norvegicus, UniProt P33533); assay: Displacement of [3H]deltorphin 2 from delta opioid receptor in rat brain membranes; type: cell membranes; procedure, shortened: as §1
[4] = molecular target: Delta-type opioid receptor (Rattus norvegicus) (UniProt P33533); assay: Antagonist activity at delta opioid receptor in rat NG108-15 cells assessed as inhibition of deltorphin C-stimulated [35S]-GTPgammaS binding after 60 mins by scintillation counting; type: functional, cell-based
Procedure, shortened: (§2)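 [35S]GTPγS binding in cell membranes: delta antagonism measured against deltorphin C-stimulated binding in NG108-15 membranes, mu antagonism against loperamide-stimulated binding in SK-N-SH membranes; antagonism expressed as pA2 from rightward shift of agonist dose-response curves.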

[5] = molecular target: Mu-type opioid receptor (Homo sapiens) (UniProt P35372); assay: Antagonist activity at mu opioid receptor in human SK-N-SH cells assessed as inhibition of loperamide-stimulated [35S]-GTPgammaS binding after 60 mins by liquid scintillation counting; type: functional, cell-based; procedure, shortened: as §2
[6] = molecular target: Delta-type opioid receptor (Mus musculus, UniProt P32300); assay: Antagonist activity at delta opioid receptor in mouse vas deferens; type: functional, tissue-based
Mu-type opioid receptor [7] = molecular target: Mu-type opioid receptor (Cavia porcellus, UniProt P97266); assay: Antagonist activity at mu opioid receptor in guinea pig ileum; type: functional, tissue-based
Rattus norvegicus [8] = species on record: Rattus norvegicus; assay: Selectivity ratio of Ki for rat delta opioid receptor to Ki for rat mu opioid receptor

Chain of Mu-type opioid receptor (Homo sapiens) (P35372 whole entry): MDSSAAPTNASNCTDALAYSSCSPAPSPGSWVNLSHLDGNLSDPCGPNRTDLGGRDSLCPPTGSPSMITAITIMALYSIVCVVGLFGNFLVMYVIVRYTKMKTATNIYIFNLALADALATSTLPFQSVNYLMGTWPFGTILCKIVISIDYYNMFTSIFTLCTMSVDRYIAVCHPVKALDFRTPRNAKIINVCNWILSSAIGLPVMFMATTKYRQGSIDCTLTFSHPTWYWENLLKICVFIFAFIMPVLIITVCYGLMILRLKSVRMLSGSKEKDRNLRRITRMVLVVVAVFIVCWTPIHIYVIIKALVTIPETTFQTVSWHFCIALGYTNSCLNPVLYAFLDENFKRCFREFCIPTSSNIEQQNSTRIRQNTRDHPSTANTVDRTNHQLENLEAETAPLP
Chain of Delta-type opioid receptor (Mus musculus, UniProt P32300) (P32300 whole entry): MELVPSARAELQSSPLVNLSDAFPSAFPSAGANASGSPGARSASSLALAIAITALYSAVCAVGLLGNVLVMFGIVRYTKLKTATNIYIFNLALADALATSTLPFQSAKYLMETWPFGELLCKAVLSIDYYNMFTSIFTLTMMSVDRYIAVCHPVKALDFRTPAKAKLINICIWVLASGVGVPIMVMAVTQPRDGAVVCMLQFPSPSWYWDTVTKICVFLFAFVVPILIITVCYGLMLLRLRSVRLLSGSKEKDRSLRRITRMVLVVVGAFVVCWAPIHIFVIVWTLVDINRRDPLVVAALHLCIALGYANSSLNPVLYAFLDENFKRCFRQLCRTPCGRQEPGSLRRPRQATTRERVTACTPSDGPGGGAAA
Chain of Mu-type opioid receptor (Rattus norvegicus, UniProt P33535) (P33535 whole entry): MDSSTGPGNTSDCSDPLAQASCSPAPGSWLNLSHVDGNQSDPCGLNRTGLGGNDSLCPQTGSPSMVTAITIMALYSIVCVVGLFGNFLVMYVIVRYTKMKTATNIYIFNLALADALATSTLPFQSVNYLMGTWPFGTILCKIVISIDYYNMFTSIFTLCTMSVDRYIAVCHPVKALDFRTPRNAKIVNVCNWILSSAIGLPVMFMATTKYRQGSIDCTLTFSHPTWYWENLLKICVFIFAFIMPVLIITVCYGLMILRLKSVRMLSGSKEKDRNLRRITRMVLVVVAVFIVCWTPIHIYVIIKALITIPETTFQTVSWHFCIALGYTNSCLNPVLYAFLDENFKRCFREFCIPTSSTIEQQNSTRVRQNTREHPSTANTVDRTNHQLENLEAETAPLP
Chain of Mu-type opioid receptor (Cavia porcellus, UniProt P97266) (P97266 whole entry): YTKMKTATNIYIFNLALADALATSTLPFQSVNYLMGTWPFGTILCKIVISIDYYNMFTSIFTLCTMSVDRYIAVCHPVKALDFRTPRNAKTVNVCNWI
Chain of Delta-type opioid receptor (Rattus norvegicus) (P33533 whole entry): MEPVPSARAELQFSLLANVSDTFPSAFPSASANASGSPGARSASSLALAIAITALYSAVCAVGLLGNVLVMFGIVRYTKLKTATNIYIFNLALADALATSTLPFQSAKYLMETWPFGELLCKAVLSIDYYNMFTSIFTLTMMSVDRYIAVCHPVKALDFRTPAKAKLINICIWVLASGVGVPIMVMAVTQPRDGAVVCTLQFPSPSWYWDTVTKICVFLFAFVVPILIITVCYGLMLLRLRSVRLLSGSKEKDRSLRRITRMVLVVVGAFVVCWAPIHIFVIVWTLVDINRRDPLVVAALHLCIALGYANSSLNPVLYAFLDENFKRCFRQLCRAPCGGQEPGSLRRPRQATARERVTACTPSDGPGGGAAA
Chain of Delta-type opioid receptor (Rattus norvegicus, UniProt P33533) (P33533 whole entry): as above

SMILES | Ki (Mu-type opioid receptor [1]) [nM] | Ratio Ki (Rattus norvegicus [2]) | Ki [3] [nM] | pA2 [4] | pA2 [5] | IC50 [6] [nM] | IC50 (Mu-type opioid receptor [7]) [nM] | Ratio Ki (Rattus norvegicus [8])
Cc1cc(O)cc(C)c1C[C@H](N)C(=O)N1Cc2ccccc2C[C@H]1C(=O)NCC/C=C/CCNC(=O)[C@@H]1Cc2ccccc2CN1C(=O)[C@@H](N)Cc1c(C)cc(O)cc1C | 1.5 |  |  |  |  |  |  | 
Cc1cc(O)cc(C)c1C[C@@H](C(=O)N[C@H]1Cc2c([nH]c3ccccc23)CN(CC(=O)NCCNC(=O)CN2Cc3[nH]c4ccccc4c3C[C@H](NC(=O)[C@H](Cc3c(C)cc(O)cc3C)N(C)C)C2=O)C1=O)N(C)C | 344 | 3.4 | 101 | inactive | inactive |  |  | 
Cc1cc(O)cc(C)c1C[C@H](N)C(=O)N1Cc2ccccc2C[C@H]1C(=O)NCCNC(=O)[C@@H]1Cc2ccccc2CN1C(=O)[C@@H](N)Cc1c(C)cc(O)cc1C (I: H-[Dmt]-[Tic] / II: H-[Dmt]-[Tic]; linker I:C-II:C via Ethylenediamine) | 10.2 |  | 0.96 |  |  | > 10000 | > 10000 | 
Cc1cc(O)cc(C)c1C[C@H](N)C(=O)N1Cc2ccccc2C[C@H]1C(=O)O (H-[Dmt]-[Tic]-OH) | 3.32 |  |  |  |  |  |  | 
Cc1cc(O)cc(C)c1C[C@H](N)C(=O)N[C@H]1Cc2ccccc2CN(CC(=O)NCCN(CCNC(=O)CN2Cc3ccccc3C[C@H](NC(=O)[C@@H](N)Cc3c(C)cc(O)cc3C)C2=O)CCNC(=O)CN2Cc3ccccc3C[C@H](NC(=O)[C@@H](N)Cc3c(C)cc(O)cc3C)C2=O)C1=O | 8.06 |  | 196 |  |  | > 10000 | > 10000 | 
Cc1cc(O)cc(C)c1C[C@H](N)C(=O)N[C@@H]1Cc2c([nH]c3ccccc23)CN(CC(=O)NCCNC(=O)CN2Cc3[nH]c4ccccc4c3C[C@@H](NC(=O)[C@@H](N)Cc3c(C)cc(O)cc3C)C2=O)C1=O | 139 |  | 211 | inactive | inactive |  |  | 1.5
Cc1cc(O)cc(C)c1C[C@H](N)C(=O)N[C@@H]1Cc2c([nH]c3ccccc23)CN(CC(=O)NCc2ccc(CNC(=O)CN3Cc4[nH]c5ccccc5c4C[C@@H](NC(=O)[C@@H](N)Cc4c(C)cc(O)cc4C)C3=O)cc2)C1=O | 177 |  | 361 | inactive | inactive |  |  | 2
Cc1cc(O)cc(C)c1C[C@H](N)C(=O)N1Cc2ccccc2C[C@H]1C(=O)NCCN(CCNC(=O)[C@@H]1Cc2ccccc2CN1C(=O)[C@@H](N)Cc1c(C)cc(O)cc1C)CCNC(=O)[C@@H]1Cc2ccccc2CN1C(=O)[C@@H](N)Cc1c(C)cc(O)cc1C | 7.78 |  | 3.75 |  |  | > 10000 | > 10000 | 
Cc1cc(O)cc(C)c1C[C@H](N)C(=O)N[C@H]1Cc2ccccc2CN(CC(=O)NCCNC(=O)CN2Cc3ccccc3C[C@H](NC(=O)[C@@H](N)Cc3c(C)cc(O)cc3C)C2=O)C1=O | 16.1 |  | 154 |  |  |  | > 10000 | 
